Usually IC50 stands for the point on the concentration scale where inhibition reaches its midpoint.

The structures appear in SMILES notation.

Experiment [1] concerns MDA-MB-231. Kind of experiment: Cytotoxicity against breast cancer MDA-MB-231 cell line by MTT assay. The settings on record: Homo sapiens. The format is functional, cell-based. An outline of the steps: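 MDA-MB-231 cells were screened by MTT in an automated format across decreasing compound concentrations. Viability was expressed as % of untreated control, with 70% of control as the arbitrary cutoff for reduced viability at 10 µM. IC50 values are approximate and were assigned to concentration ranges.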

For another experiment, the system named is SH-SY5Y. Put plainly: Cytotoxicity against neuroblastoma SHSY5Y cell line by MTT assay at 100 uM. The format is functional, Homo sapiens. An outline of the steps:
(§1)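 Cells were exposed to compound at 100 µM for 48 h. Values are % viability relative to untreated control cells, given as mean ± SEM of four determinations.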

A further experiment has as its system RBL-2H3. Kind of experiment: Cytotoxicity against basophilic leukemia RBL 2H3 cell line by MTT assay at 100 uM. The format is functional, Rattus norvegicus. An outline of the steps:
as §1

The test system of the next experiment is FG2. Kind of experiment: Cytotoxicity against human pancreatic carcinoma FG2 cell line by MTT assay at 100 uM. The format is functional. An outline of the steps: as §1
On the technique in general: Tetrazolium dyes change colour on reduction, which living cells bring about.

Experiment [2] deals with MDA-MB-231. Put plainly: Cytotoxicity against breast cancer MDA-MB-231 cell line by MTT assay at 100 uM. It counts as functional, Homo sapiens. An outline of the steps:
as §1

For the molecule `Oc1cc(O)cc(-c2cn(-c3ccc4c(c3)OCO4)nn2)c1`, in the experiment with MDA-MB-231 [1], the IC50 was > 1 µM.

As for `COc1ccc(-n2cc(-c3ccc(N)cc3)nn2)cc1O`, the IC50 with MDA-MB-231 [1] was > 10 µM. As for `COc1ccc(-c2cn(-c3ccc(OC(F)(F)F)cc3)nn2)cc1O`, the IC50 in the experiment with MDA-MB-231 [1] was > 10 µM. Turning to `COc1ccc(-c2cn(-c3ccc(OC)c(OC)c3)nn2)cc1O`, the half-inhibitory concentration (IC50) with MDA-MB-231 [1] is > 0.1 µM. The same measure, in the same setting: to `COc1ccc(-c2cn(-c3ccc(OC(F)(F)F)cc3)nn2)cc1OC` belongs > 1 µM; to `Nc1ccc(-c2cn(-c3c(O)c(F)cc(F)c3F)nn2)cc1`, > 10 µM. Consider `COc1ccc(-n2cc(-c3cc(O)cc(O)c3)nn2)cc1OC`, for which the IC50 in the experiment with MDA-MB-231 [1] was > 10 µM.

For `COc1cc(OC)cc(-c2cn(-c3cc(OC)c(OC)c(OC)c3)nn2)c1`, the IC50 in the experiment on MDA-MB-231 [1] is > 10 µM.

Regarding `COc1ccc(-c2cn(-c3ccc(OC)c(O)c3)nn2)cc1`, the IC50 with MDA-MB-231 [1] is > 0.1 µM. The same measure, in the same setting: to `COc1cc(OC)cc(-c2cn(-c3cc(OC)cc(OC)c3)nn2)c1` belongs > 10 µM; to `COc1ccc(-c2cn(-c3ccc(OC(F)(F)F)cc3)nn2)cc1`, 1 µM. Take `COc1cc(-c2cn(-c3ccc4c(c3)OCO4)nn2)ccc1O`: in the experiment on MDA-MB-231 [1], the IC50 is > 10 µM. Same read-out and setting: to `COc1ccc(-n2cc(-c3ccc(OC)c(OC)c3)nn2)cc1O` belongs > 1 µM; to `COc1cc(-c2cn(-c3ccc(Oc4ccccc4)cc3)nn2)cc(OC)c1OC`, 10 µM; to `COc1cc(-c2cn(-c3cc(OC)c(OC)c(OC)c3)nn2)ccc1O`, > 10 µM. The same measure, in the same setting: to `COc1ccc(-c2cn(-c3ccc4c(c3)OCO4)nn2)cc1O` belongs > 10 µM. The same measure, in the same setting: to `COc1ccc(-n2cc(-c3cc(OC)c(OC)c(OC)c3)nn2)cc1O` belongs 10 µM; to `COc1ccc(-c2cn(-c3ccc4c(c3)OCO4)nn2)cc1`, 1 µM; to `COc1ccc(-c2cn(-c3c(O)c(F)cc(F)c3F)nn2)cc1`, > 1 µM. In turn, `COc1cc(-c2cn(-c3c(O)c(F)cc(F)c3F)nn2)ccc1O` came in with an IC50 with MDA-MB-231 [1] of 10 µM. As for `COc1ccc(-c2cn(-c3cc(OC)c(OC)c(OC)c3)nn2)cc1O`, in the experiment with MDA-MB-231 [1], the IC50 was > 10 µM.

As for `Oc1ccc(-c2cn(-c3cc(O)cc(O)c3)nn2)cc1`, the Activity is reported as 93.4% with SH-SY5Y, 110% with RBL-2H3, 93.7% in the experiment on FG2 and 97% in the experiment with MDA-MB-231 [2]. `COc1cc(-c2cn(-c3ccc(OC(F)(F)F)cc3)nn2)cc(OC)c1OC`: the IC50 in the experiment with MDA-MB-231 [1] is > 10 µM. The same measure, in the same setting: to `COc1cc(OC)cc(-c2cn(-c3ccc(OC)c(O)c3)nn2)c1` belongs > 10 µM. For `Nc1ccc(-c2cn(-c3ccc4c(c3)OCO4)nn2)cc1`, the IC50 in the experiment with MDA-MB-231 [1] is > 10 µM.

As for `COc1ccc(-n2cc(-c3cc(O)cc(O)c3)nn2)cc1`, the IC50 with MDA-MB-231 [1] was > 10 µM. Regarding `COc1ccc(-c2cn(-c3ccc(N)cc3)nn2)cc1O`, the 50% inhibitory concentration (IC50) in the experiment on MDA-MB-231 [1] was > 10 µM. Take `COc1ccc(-c2cn(-c3cc(O)cc(O)c3)nn2)cc1`: the Activity in the experiment with SH-SY5Y came to 62.2%; in the experiment on RBL-2H3 it was 99.6%; with FG2, 83.7%; with MDA-MB-231 [2] it was 72.2%. As to `COc1ccc(-c2cn(-c3cc(OC)c(OC)c(OC)c3)nn2)cc1`, the half-maximal inhibitory concentration (IC50) in the experiment on MDA-MB-231 [1] is > 10 µM.

As for `COc1ccc(-c2cn(-c3ccc(OC)cc3OC)nn2)cc1`, the IC50 in the experiment with MDA-MB-231 [1] was > 10 µM.

In the experiment on MDA-MB-231 [1], `COc1cc(OC)cc(-c2cn(-c3ccc(OC)c(OC)c3)nn2)c1` displayed a half-inhibitory concentration (IC50) of 10 µM. Still for that read-out and setting: to `COc1cc(OC)cc(-n2cc(-c3ccc(OC)c(O)c3)nn2)c1` belongs > 10 µM; to `COc1ccc(-c2cn(-c3ccc(OC)c(OC)c3)nn2)cc1`, > 10 µM; to `COc1ccc(-c2cn(-c3ccc(OC)c(O)c3)nn2)cc1O`, > 10 µM. `Oc1cc(O)cc(-c2cn(-c3ccc(OC(F)(F)F)cc3)nn2)c1`: the IC50 in the experiment on MDA-MB-231 [1] is > 10 µM. The same measure, in the same setting: to `COc1ccc(-c2cn(-c3ccc(OC)cc3)nn2)cc1` belongs > 0.1 µM; to `COc1cc(OC)cc(-c2cn(-c3c(O)c(F)cc(F)c3F)nn2)c1`, > 10 µM. On the same count and under the same terms, to `COc1cc(-c2cn(-c3ccc4c(c3)OCO4)nn2)cc(OC)c1OC` belongs 10 µM. As to `COc1ccc(-n2cc(-c3cc(OC)cc(OC)c3)nn2)cc1`, the Activity is 78.6% in the experiment with SH-SY5Y, 116% in the experiment with RBL-2H3, 88.2% in the experiment with FG2 and 93.2% in the experiment with MDA-MB-231 [2].

Consider `COc1cc(OC)cc(-n2cc(-c3ccc(OC)c(OC)c3)nn2)c1`, for which the half-inhibitory concentration (IC50) in the experiment with MDA-MB-231 [1] was > 1 µM. For the molecule `COc1ccc(-c2cn(-c3ccc(N)cc3)nn2)cc1`, in the experiment on MDA-MB-231 [1], the IC50 is > 0.1 µM. `COc1cc(-c2cn(-c3ccc(OC(F)(F)F)cc3)nn2)ccc1O`: in the experiment with MDA-MB-231 [1], half-maximal inhibition (IC50) was put at 10 µM. On to `COc1ccc(-c2cn(-c3ccc(Oc4ccccc4)cc3)nn2)cc1O`, for which the IC50 with MDA-MB-231 [1] is > 10 µM. On to `COc1cc(OC)cc(-n2cc(-c3ccc(N)cc3)nn2)c1`, for which the IC50 in the experiment with MDA-MB-231 [1] is > 10 µM. Same read-out and setting: to `COc1ccc(-n2cc(-c3ccc(N)cc3)nn2)cc1OC` belongs > 10 µM; to `COc1ccc(-c2cn(-c3ccc(Oc4ccccc4)cc3)nn2)cc1`, > 0.1 µM; to `COc1ccc(-n2cc(-c3ccc(N)cc3)nn2)c(OC)c1`, > 10 µM. `COc1ccc(-c2cn(-c3ccc4c(c3)OCO4)nn2)cc1OC` gave an IC50 in the experiment with MDA-MB-231 [1] of 10 µM.

On to `COc1cc(-c2cn(-c3cc(OC)c(OC)c(OC)c3)nn2)cc(OC)c1OC`, for which, in the experiment on MDA-MB-231 [1], the IC50 is > 10 µM.

With `Nc1ccc(-c2cn(-c3ccc(OC(F)(F)F)cc3)nn2)cc1`, the IC50 in the experiment with MDA-MB-231 [1] is > 0.01 µM.

Turning to `COc1cc(OC)cc(-c2cn(-c3ccc(OC)cc3OC)nn2)c1`, the IC50 in the experiment on MDA-MB-231 [1] is > 10 µM. Consider `COc1cc(OC)cc(-c2cn(-c3ccc4c(c3)OCO4)nn2)c1`, for which the IC50 with MDA-MB-231 [1] was > 10 µM. Still for that read-out and setting: to `COc1cc(-n2cc(-c3cc(O)cc(O)c3)nn2)cc(OC)c1OC` belongs > 10 µM. For the molecule `Oc1ccc(/C=C/c2cc(O)cc(O)c2)cc1` [RESVERATROL], the Activity with SH-SY5Y worked out at 33.5%; in the experiment on RBL-2H3 it was 52.1%; with FG2 it was 42.2%; with MDA-MB-231 [2], 67.9%.

As for `COc1ccc(-n2cc(-c3cc(O)cc(O)c3)nn2)c(OC)c1`, the IC50 in the experiment with MDA-MB-231 [1] is 10 µM. On the same count and under the same terms, to `COc1cc(OC)cc(-n2cc(-c3cc(OC)c(OC)c(OC)c3)nn2)c1` belongs > 1 µM; to `COc1cc(OC)cc(-n2cc(-c3cc(O)cc(O)c3)nn2)c1`, > 10 µM; to `COc1ccc(-n2cc(-c3ccc(OC)c(O)c3)nn2)cc1`, > 10 µM. On the same count and under the same terms, to `COc1ccc(-n2cc(-c3cc(OC)c(OC)c(OC)c3)nn2)c(OC)c1` belongs > 10 µM. On to `COc1cc(OC)cc(-c2cn(-c3ccc(Oc4ccccc4)cc3)nn2)c1`, for which, in the experiment with MDA-MB-231 [1], the IC50 is > 10 µM.

Consider `COc1cc(-n2cc(-c3ccc(N)cc3)nn2)cc(OC)c1OC`, for which the IC50 with MDA-MB-231 [1] was > 10 µM. For `COc1ccc(-n2cc(-c3cc(OC)c(OC)c(OC)c3)nn2)cc1`, the IC50 with MDA-MB-231 [1] is > 10 µM.

Regarding `Oc1cc(O)cc(-c2cn(-c3ccc(Oc4ccccc4)cc3)nn2)c1`, in the experiment with MDA-MB-231 [1], the IC50 is > 10 µM. Same read-out and setting: to `COc1ccc(-n2cc(-c3ccc(OC)c(OC)c3)nn2)cc1` belongs > 0.1 µM; to `COc1ccc(-n2cc(-c3ccc(O)c(OC)c3)nn2)cc1`, > 10 µM; to `COc1ccc(-n2cc(-c3ccc(OC)c(O)c3)nn2)c(OC)c1`, > 10 µM.

For the molecule `COc1ccc(-n2cc(-c3cc(O)cc(O)c3)nn2)cc1O`, the concentration for half-maximal inhibition (IC50) with MDA-MB-231 [1] is > 10 µM. The same measure, in the same setting: to `COc1cc(OC)cc(-n2cc(-c3ccc(O)c(OC)c3)nn2)c1` belongs 10 µM; to `COc1cc(OC)cc(-c2cn(-c3ccc(OC(F)(F)F)cc3)nn2)c1`, > 1 µM. As for `COc1ccc(-n2cc(-c3ccc(O)c(OC)c3)nn2)cc1O`, the IC50 with MDA-MB-231 [1] was > 10 µM. Take `COc1ccc(-n2cc(-c3ccc(N)cc3)nn2)cc1`: the IC50 in the experiment with MDA-MB-231 [1] was > 0.1 µM. Take `Nc1ccc(-c2cn(-c3ccc(Oc4ccccc4)cc3)nn2)cc1`: the IC50 in the experiment on MDA-MB-231 [1] is > 10 µM. Turning to `COc1ccc(-c2cn(-c3cc(OC)cc(OC)c3)nn2)cc1`, the Activity with SH-SY5Y was 85.9%; with RBL-2H3, 113%; with FG2, 100.8%; with MDA-MB-231 [2], 99.3%.

For `COc1ccc(-c2cn(-c3c(O)c(F)cc(F)c3F)nn2)cc1O`, the IC50 with MDA-MB-231 [1] was > 10 µM. The same measure, in the same setting: to `COc1ccc(-c2cn(-c3ccc(Oc4ccccc4)cc3)nn2)cc1OC` belongs 10 µM.

For the molecule `Oc1ccc(-n2cc(-c3cc(O)cc(O)c3)nn2)cc1`, the Activity with SH-SY5Y turned out to be 86.6%; with RBL-2H3, 114%; in the experiment on FG2, 91.9%; with MDA-MB-231 [2] it was 95.5%.

(Values after ChEMBL document CHEMBL1148612, “Rapid synthesis of triazole-modified resveratrol analogues via click chemistry” (J Med Chem, 2006).)
